# High-throughput results (PubChem)
# Hck Nef HTS: inhibitors of Nef-activated human Hck kinase, primary screen, biochemical, Z-Lyte FRET, 384-well, Hck-YEEI | Recombinant Hck-YEEI plus Nef, Z-Lyte FRET kinase assay | 0.68% of 220,000 active | Tyrosine-protein kinase HCK (Homo sapiens), P08631 | inhibition, % at 20 µM | AID 463187, 2010;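 active = Hck-Nef kinase inhibition above about 50%, limit read from the data; inactive = inhibition below that limit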;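 note: 0% = DMSO with Hck plus Nef and 100% = Hck alone without Nef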
# p-CIP stab down: p/CIP-EGFP fusion destabilizers, primary screen, fluorescence, F442A cells. Q05BA5. 16 h. decrease of EGFP signal, % at 10 µM. 0.01% of 290,000 active;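 active = EGFP signal decrease of at least 30% at 10 µM or well 3 SD below plate mean, unless failing retest; inactive = the rest, including hits failing retest or dose response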
# RanGTP-Impb inh: inhibitors of RanGTP-importin-beta interaction, primary screen, biochemical, FRET, CFP-Ran, YFP-importin-beta, homogeneous; 1.1% of 300,000 active; cell-free CFP-Ran/YFP-importin-beta FRET ratio; inhibition, % (test concentration not listed); AID 2216, 2009; Ran GTPase (GTP-bound) - importin-beta complex;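 active = more than half of the replicate wells show a fall in the fluorescence ratio signal beyond about 16%, limit read from the data, passing the limit was not always enough; inconclusive = exactly half of the replicate wells pass the set limit; inactive = fewer than half of replicates pass the limit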;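 note: 0% = DMSO wells and 100% = Ran loaded with GDP instead of GTP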
# Runt-CBFb FRET: inhibitors of RUNX1 Runt–CBFb binding, primary screen, biochemical, FRET, Cerulean-Runt, Venus-CBFb, uHTS | Cerulean-Runt/Venus-CBFb FRET ratio 530/480, 1 h | Runt-related transcription factor 1 (Homo sapiens) + Core-binding factor subunit beta … | AID 1496, 2009 | 0.46% of 220,000 active | inhibition, % at 20 µM;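 active = inhibition over about 50% at 20 µM in the single-dose screen, limit read from the data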;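 note: 0% = DMSO wells and 100% = excess unlabeled CBFb competitor control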
#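 test system = Cerulean-tagged RUNX1 Runt domain (FRET donor) fusion protein | reagent = Venus-CBFb binding partner, 100 nM | incubation = protein complex preformed 1 h, compound exposure 1 h, room temperature, dark | detection = FRET fluorescence | read-out basis = loss of energy transfer signal | controls = 5 µM unlabeled CBFb as full-inhibition high control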
# DSG3 Ab inh: inhibitors of pemphigus antibody binding to DSG3, primary screen, biochemical, bead-based, flow cytometry, scFv-GFP; 0.48% of 310,000 active; Desmoglein-3 (Homo sapiens), P32926; DSG3-coupled beads, scFv-anti-DSG3-GFP binding; hits give low values; AID 588358, 2011; binding (percent of control), % at 10 µM;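 active = binding more than 3 SD below its plate's average and above zero; inconclusive = below that plate limit but binding exactly zero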;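 note: hits lower antibody fragment binding to DSG3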
# Target sequence (P32926 whole entry, looked up, the tested form may be a part): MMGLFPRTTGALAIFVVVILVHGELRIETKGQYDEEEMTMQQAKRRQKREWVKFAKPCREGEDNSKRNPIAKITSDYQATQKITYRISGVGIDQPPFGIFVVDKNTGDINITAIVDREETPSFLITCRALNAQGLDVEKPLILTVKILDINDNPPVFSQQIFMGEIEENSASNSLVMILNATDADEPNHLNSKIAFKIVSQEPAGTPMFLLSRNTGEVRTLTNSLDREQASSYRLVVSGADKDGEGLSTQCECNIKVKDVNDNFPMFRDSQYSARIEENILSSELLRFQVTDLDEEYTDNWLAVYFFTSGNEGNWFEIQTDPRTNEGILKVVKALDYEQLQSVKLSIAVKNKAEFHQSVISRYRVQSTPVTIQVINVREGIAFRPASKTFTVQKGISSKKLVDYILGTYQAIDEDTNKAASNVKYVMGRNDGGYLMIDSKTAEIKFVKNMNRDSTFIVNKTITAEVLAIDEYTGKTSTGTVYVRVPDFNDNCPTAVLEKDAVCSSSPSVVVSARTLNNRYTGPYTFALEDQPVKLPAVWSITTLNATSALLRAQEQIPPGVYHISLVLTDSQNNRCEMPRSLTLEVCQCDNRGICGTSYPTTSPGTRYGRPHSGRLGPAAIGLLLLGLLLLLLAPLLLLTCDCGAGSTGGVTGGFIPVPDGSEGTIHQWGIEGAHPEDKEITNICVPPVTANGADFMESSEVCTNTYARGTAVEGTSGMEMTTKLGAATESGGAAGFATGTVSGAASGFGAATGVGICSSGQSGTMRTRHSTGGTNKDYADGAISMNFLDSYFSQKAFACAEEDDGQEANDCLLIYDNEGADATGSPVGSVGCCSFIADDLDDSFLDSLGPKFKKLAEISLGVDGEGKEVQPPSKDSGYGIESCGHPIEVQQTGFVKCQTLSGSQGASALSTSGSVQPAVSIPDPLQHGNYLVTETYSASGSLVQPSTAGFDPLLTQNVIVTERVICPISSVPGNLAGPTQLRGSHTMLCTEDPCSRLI
# Runt-SMMHC FRET: inhibitors of RUNX1 Runt–CBFb-SMMHC binding, primary screen, biochemical, FRET, Cerulean-Runt, Venus-CBFb-SMMHC, uHTS | Runt-related transcription factor 1 (Homo sapiens) + Core-binding factor subunit beta … | Cerulean-Runt/Venus-CBFb-SMMHC FRET ratio 530/480, 1 h | inhibition, % at 20 µM | 0.74% of 220,000 active | AID 1434, 2008;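 active = mean inhibition across duplicate retests at 20 µM reaching about 50%, limit read from the data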;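 note: 0% = DMSO wells and 100% = wells with excess untagged CBFb-SMMHC; inhibitors lower the FRET ratio by blocking Runt binding to CBFb-SMMHC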
# Hck Nef conf: retest of Hck:Nef kinase inhibitor hits, confirmation, biochemical, Z-Lyte FRET, 384-well, p-Tyr peptide counterscreen | Recombinant Hck-YEEI:Nef, Z-Lyte FRET kinase assay | 28% of 1,300 active | shares compounds with Hck Nef HTS | calls only at 10 µM;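 active = average inhibition of at least 50%, with Z-scores no higher than 3 in both the phospho-tyrosine peptide and fluorescence counterscreens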
# * hit, by the source's call; i = inactive; ? = inconclusive; · = not tested or not shown; + = active, no number. Hits are enriched below; roughly 2.1% of the tested compounds scored in any of these assays.
SMILES,Hck Nef HTS,p-CIP stab down,RanGTP-Impb inh,Runt-CBFb FRET,DSG3 Ab inh,Runt-SMMHC FRET,Hck Nef conf
O=C(OCC(=O)N1CCN(C(=O)c2ccco2)CC1)c1cc(-c2ccc(Cl)c(Cl)c2Cl)nc2ccccc12,50*,-1,4,-16,82,-7,+
Cc1ccc(O)c(-c2cc(-c3ccccc3C)[nH]n2)c1,52*,-8,-2,0,104,-1,+
CCC(C)N1CC(O)=C(c2nc3ccccc3[nH]2)C1=N (configuration not stated),58*,-2,-1,0,102,0,+
CCCCNC(=O)O/N=C(\N)CS(=O)(=O)C(C)(C)C,30,-11,0,-1,104,1,·
O=c1cc(N2CCC3(CC2)OCCO3)[nH]c(=O)n1-c1ccc(Cl)cc1,-1,4,12,11,99,32,·
COc1ccc(-n2c(C)cc(/C=C3\SC(=O)NC3=O)c2C)cc1,·,-6,0,·,111,·,·
COc1ccccc1C(=O)Oc1cc(N)n(S(=O)(=O)c2ccccc2)n1,107*,2,-2,5,97,-5,i
Cc1cccc(-c2oc3ccc(-c4ccc5c(c4)OCO5)cc3c2C(=O)OCc2ccc(O)cc2)c1,·,-24,-2,·,105,·,·
O=C(/C=C/c1cccs1)Nc1cccc(NC(=O)/C=C/c2cccs2)n1,2,1,4,0,81,1,·
CN(C(=O)C1CCCN(c2ncnc3c2nc2n3CCCCC2)C1)c1cccc(Cl)c1 (configuration not stated),·,-1,2,·,·,·,·
COc1ccc(CCNC(=O)c2cc3c(=O)n4ccccc4nc3n(Cc3ccco3)c2=N)cc1OC,·,0,13,·,78,·,·
O=C(O)c1ccc(N2C(=O)/C(=C/c3ccc(-c4ccc([N+](=O)[O-])cc4)o3)C=C2c2ccccc2)cc1,72*,-1,-11,11,30,-44,+
COc1ccc(Br)cc1/C=C\C(=O)NCc1cccnc1,15,0,1,-1,99,2,·
CCCc1cc(=O)oc2c(CN3CCOCC3)c(O)ccc12,65*,4,5,·,118,90*,·
Cc1cc(C)c2oc(C(=O)Nc3ccc(S(=O)(=O)Nc4nccs4)cc3)cc(=O)c2c1,51*,8,7,-4,92,-1,i
COCCCn1c(C(=O)Nc2ccc3c(c2)OCO3)cc2c(=O)n3ccccc3nc21,·,-9,-1,·,90,·,·
O=S(=O)(Cc1ccccc1)N1CCN(c2ccccc2)CC1,2,-4,59*,·,93,-4,·
CCCCN(C)CCOc1ccccc1OCC,60*,-10,-1,1,80,2,i
COc1ccc(N2CCN(C(=O)c3cc4c(=O)n(Cc5ccccc5)ccc4nc3C)CC2)cc1,·,-9,2,·,·,·,·
C/C(=N\Nc1ccc(S(N)(=O)=O)cc1[N+](=O)[O-])c1ccc2c(c1)OCO2,65*,3,-2,-1,·,-2,+
CC(C)c1ccc(-c2nc(N3CCCC3)nc3n[nH]c(N)c23)cc1,1,0,0,-4,105,1,·
COc1ccc(-n2cccc2/C=C2\C(=N)N3N=C(c4ccco4)SC3=NC2=O)cc1,93*,-16,-4,-10,84,-46,+
O=C(/C=C/c1ccc(Br)o1)Nc1nnc(C2CC2)s1,57*,-5,-3,25,·,-1,+
O=C(NCc1ccc(Cl)cc1)c1cc([N+](=O)[O-])ccc1Cl,22,-16,3,-4,95,-6,·
COc1ccc(C(=O)Nc2ccc(O)c3c(=O)cc(-c4cccc(Cl)c4)oc23)cc1,83*,-3,1,1,109,1,i
SMILES,Hck Nef HTS,p-CIP stab down,RanGTP-Impb inh,Runt-CBFb FRET,DSG3 Ab inh,Runt-SMMHC FRET,Hck Nef conf
O=C(c1ccccc1)c1ccc2nc(Nc3ccccc3)c3nncn3c2c1,68*,-12,1,0,84,-65,i
Cc1cc(-c2nc3cccnc3s2)ccc1NS(=O)(=O)c1cccs1,95*,-14,92*,128*,102,107*,i
COc1ccc(OCCn2cc(/C=C(\C#N)C(=O)NCc3ccco3)c3ccccc32)cc1,-13,-17,71*,-21,102,86*,·
Oc1cc2c(cc1C(c1ccc(Cl)c(Cl)c1)N1CCCC1)OCO2 (configuration not stated),70*,-3,2,8,94,22,i
Cc1ccc(NC(=O)CN(C)Cc2nc3c(Br)cc(Br)cc3c(=O)[nH]2)cc1,74*,-4,-4,-6,103,-5,+
CCc1ccc(Nc2ncnc3nc[nH]c23)cc1,63*,-6,-3,0,94,2,+
CNC(=S)N/N=C/c1ccc(-c2cc([N+](=O)[O-])ccc2Cl)o1,2,4,-9,9,-12*,-6,·
Cn1c(=O)c2c(ncn2Cc2ccccc2)n(C)c1=O,13,5,-4,0,102,1,·
C#CCOCCOCCOCCNc1nc(N2CCOCC2)nc(N2CCN(C(=O)Cn3cc(CCCCN)nn3)CC2)n1,·,·,·,·,104,·,·
CCOC(=O)c1c(NC(=O)C2CCCO2)sc(C(=O)OC(C)(C)C)c1C (configuration not stated),68*,-10,1,30,104,-10,i
CCOC(=O)c1cnc2c(-c3ccc(F)cc3)cnn2c1C(F)(F)F,82*,-2,·,1,114,-1,i
CCOC(=O)c1c(/N=C/N(C)C)sc(C=O)c1-c1ccccc1,98*,8,6,103*,110,134*,i
COc1cc2nc(SCC(=O)NCc3ccco3)n(Cc3ccc(Cl)cc3)c(=O)c2cc1OC,100*,7,3,-1,110,-7,+
